Test results published in ChEMBL document CHEMBL1123848, “Role of the (acyloxy)methyl moiety in eliciting the adrenergic beta-blocking activity of 3-(acyloxy)propanolamines” (J Med Chem, 1987).

Assays:
[1] = target: Beta-2 adrenergic receptor (Cavia porcellus) (UniProt Q8K4Z4); experiment: (§1) Antagonist activity against beta-2 adrenergic receptor in isolated guinea pig trachea; format: functional, tissue-based
[2] = target: Beta-1 adrenergic receptor (Cavia porcellus) (UniProt B0FL73); experiment: (§2) Antagonist activity against beta-1 adrenergic receptor in isolated guinea pig atria; format: functional
Chain of Beta-1 adrenergic receptor (Cavia porcellus) (B0FL73 1-467): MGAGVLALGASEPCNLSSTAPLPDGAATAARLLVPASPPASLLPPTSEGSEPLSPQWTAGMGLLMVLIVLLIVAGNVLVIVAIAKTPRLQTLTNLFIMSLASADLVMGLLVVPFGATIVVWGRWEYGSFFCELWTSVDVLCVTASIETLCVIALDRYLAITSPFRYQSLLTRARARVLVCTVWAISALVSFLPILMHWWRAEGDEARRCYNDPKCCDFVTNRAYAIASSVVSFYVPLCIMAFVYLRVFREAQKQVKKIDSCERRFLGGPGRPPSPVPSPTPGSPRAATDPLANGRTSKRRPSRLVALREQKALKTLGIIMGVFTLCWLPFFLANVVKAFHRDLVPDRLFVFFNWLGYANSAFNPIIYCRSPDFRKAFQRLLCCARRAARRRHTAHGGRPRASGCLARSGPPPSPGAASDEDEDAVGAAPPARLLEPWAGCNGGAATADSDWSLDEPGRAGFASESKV
Outline: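 Atria from adult male guinea pigs (300–350 g), stabilized 45 min in Tyrode solution. Isoprenaline dose-effect curve by single doses, each run to maximal response. Antagonist added at increasing concentrations with 15 min contact per dose; solutions freshly prepared. Percent inhibition of the maximal agonist response measured; pA2 (50% reduction) and pA10 (90%) calculated by the Arunlakshana–Schild method.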

[3] = target: Beta-1 adrenergic receptor (Cavia porcellus, UniProt B0FL73); experiment: as §2; format: functional; conditions: read-out: pA2 (converted)
Chain of Beta-1 adrenergic receptor (B0FL73 whole entry): as the sequence (B0FL73 1-467) above
Outline: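 Atria from adult male guinea pigs (300–350 g), stabilized 45 min in Tyrode solution. Isoprenaline dose-effect curve by single doses, each run to maximal response. Antagonist added at increasing concentrations with 15 min contact per dose; solutions freshly prepared.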

[4] = target: Beta-2 adrenergic receptor (Cavia porcellus, UniProt Q8K4Z4); experiment: as §1; format: functional, tissue-based; conditions: read-out: pA2 (converted)
Chain of Beta-2 adrenergic receptor (Q8K4Z4 whole entry): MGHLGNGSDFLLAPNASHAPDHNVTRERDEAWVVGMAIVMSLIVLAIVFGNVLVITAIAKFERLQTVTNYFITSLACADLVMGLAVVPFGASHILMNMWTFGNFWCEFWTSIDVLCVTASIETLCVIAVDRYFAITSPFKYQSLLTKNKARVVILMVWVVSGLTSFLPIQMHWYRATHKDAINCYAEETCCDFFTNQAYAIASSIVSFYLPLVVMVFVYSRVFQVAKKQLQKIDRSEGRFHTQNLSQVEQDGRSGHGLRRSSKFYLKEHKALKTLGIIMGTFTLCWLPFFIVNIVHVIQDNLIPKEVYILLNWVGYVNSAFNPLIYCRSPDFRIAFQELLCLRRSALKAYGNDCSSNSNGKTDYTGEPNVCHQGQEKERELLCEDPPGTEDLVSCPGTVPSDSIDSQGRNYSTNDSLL

Chain of Beta-2 adrenergic receptor (Cavia porcellus) (Q8K4Z4 whole entry, looked up): as the sequence (Q8K4Z4 whole entry) above

Row | Structure (SMILES) | pA10 [1] | pA10 [2] | Kb [3] [µM] | Kb [4] [µM]
1 | CC(C)(C)NCC(O)COC(=O)C1CCCCC1 (stereo not given) | 4.71 | 4.22 | 7.94 | 2.51
2 | CC(C)(C)NCC(O)COC(=O)c1cccs1 (stereo not given) | 6.82 | 5.42 | 0.457 | 0.0191
3 | COc1ccc(OC)c(C(O)C(C)NC(C)(C)C)c1 (stereo not given) | 5.96 | 3.98 |  | 
4 | CC(C)NCC(O)COC(=O)Cc1cccs1 (stereo not given) | 4.35 | 4.28 | 11 | 10
5 | CC(C)NCC(O)COC(=O)c1cccs1 (stereo not given) | 5.54 | 5.11 | 1.58 | 0.468
6 | CCC(=O)OCC(O)CNC(C)(C)C (stereo not given) | 3.79 | 3.74 | 28.2 | 26.3
7 | CC(C)NCC(O)COC(=O)C1CCCCC1 (stereo not given) | 4.62 | 4.2 | 12.3 | 2.29
8 | CC(C)C(=O)OCC(O)CNC(C)(C)C (stereo not given) | 3.94 | 4.1 | 11.5 | 28.8
9 | CC(C)NCC(O)COC(=O)C(C)C (stereo not given) | 4.52 | 3.9 | 26.9 | 4.27
10 | CC(C)NCC(O)COC(=O)c1ccc2c(c1)OCO2 (stereo not given) |  |  | 0.126 | 
